Assay results collected from several papers.
Compare with care: the assays were run in different laboratories.
Cell line: HepG2
Read-out: cell growth or viability

Compound | test | setting | IC50
CC[C@@]1(OC(=O)[C@@H]2CCCN2)C(=O)OCc2c1cc1n(c2=O)Cc2cc3cc4c(cc3nc2-1)OCO4 | MTT | – | 263 nM
[Cl-].[Cl-].[Co+2] | MTT | 48 h | > 150000 nM
CC1=C(O)C(=O)C=C2C1=CC=C1[C@@]2(C)CC[C@@]2(C)[C@@H]3C[C@](C)(C(=O)O)CC[C@]3(C)CC[C@]12C | MTT | 48 h | 1230 nM
CCC1(c2ccc(N)cc2)CCC(=O)NC1=O (centres unmarked) | CCK-8 | 48 h | > 50000 nM
N.N.[Cl][Pt][Cl] | MTT | 48 h | 14000 nM
Nc1nc(-c2cccc(NC(=O)Nc3cccc(-c4c[nH]c(N)n4)c3)c2)c[nH]1 | XTT | 24 h | 850000 nM
COc1c2ccoc2cc2oc(=O)ccc12 | WST-1 | 48 h | 18100 nM
CC[C@@]1(OC(=O)Cc2c(C)n(C(=O)c3ccc(Cl)cc3)c3ccc(OC)cc23)C(=O)OCc2c1cc1n(c2=O)Cc2cc3cc4c(cc3nc2-1)OCO4 | MTT | – | 32 nM
O=C(O)CCCc1ccc(N(CCCl)CCCl)cc1 | CCK-8 | 48 h | 15100 nM
Cl.O[C@]12C=C(c3nccc4c3[nH]c3ccccc34)[C@@H]3CCN(CCCC/C=C\CC1)C[C@@]31C[C@@H]3/C=C\CCCCN3[C@H]12 | neutral red | 48 h | 1.55 µg/mL
Cl.Cl.Nc1nc(-c2cc(F)cc(NC(=O)Nc3cc(F)cc(-c4c[nH]c(N)n4)c3)c2)c[nH]1 | XTT | 24 h | > 256 µg/mL
CC[C@@]1(OC(=O)[C@H](C)N)C(=O)OCc2c1cc1n(c2=O)Cc2cc3cc4c(cc3nc2-1)OCO4 | MTT | – | 101 nM
CC1=C(O)C(=O)C=C2C1=CC=C1[C@@]2(C)CC[C@@]2(C)[C@@H]3C[C@](C)(C(=O)OCCCn4cc(C=O)c5ccccc54)CC[C@]3(C)CC[C@]12C | MTT | 48 h | 1760 nM
CC[C@@]1(OC(=O)C(C)c2cccc(C(=O)c3ccccc3)c2)C(=O)OCc2c1cc1n(c2=O)Cc2cc3cc4c(cc3nc2-1)OCO4 (some centres unmarked) | MTT | – | 364 nM
Cc1c2ccncc2c(C)c2c1[nH]c1ccccc12 | MTT | 72 h | 0.45 µg/mL
O=c1ccc2cc3ccoc3cc2o1 | WST-1 | 48 h | 17200 nM
CC[C@@]1(OC(=O)[C@@H](N)Cc2ccccc2)C(=O)OCc2c1cc1n(c2=O)Cc2cc3cc4c(cc3nc2-1)OCO4 | MTT | – | 88 nM
